Results published in PubChem BioAssay AID743257 (The Scripps Research Institute Molecular Screening Center, 2014).
Hit rate of the full screen: of about 2,900 compounds, about 1,900 (66%) were called active. So high a share suggests a set chosen from earlier hits. Only a sample is shown. A number with no mark means an inactive call.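 The calls were made as follows: active = mean inhibition across replicates above the hit cutoff set in the primary screen (cut at about 8.5% in these data); inactive = the rest.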

Biological target: Disintegrin and metalloproteinase domain-containing protein 17 (Homo sapiens) (UniProt P78536)
Experiment: ADAM17 inhibitors, hit retest, confirmation, biochemical, QFRET peptide cleavage (AID 743257);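 also: 0% = DMSO wells and 100% = marimastat wells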
Conditions: recombinant ADAM17, EDANS/DABCYL QFRET peptide cleavage; at 6.95 µM; hits give high values
How it was run: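 Test system: human ADAM17 enzyme, FRET peptide cleavage; medium: 50 mM HEPES buffer, pH 7.5, with 0.01% Brij; incubation: 30 min preincubation plus 3 h reaction at 25 °C; measured by: fluorescence at ex 359 nm, em 460 nm; control set: DMSO and 1 µM marimastat control wells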

Sequence of Disintegrin and metalloproteinase domain-containing protein 17 (Homo sapiens) (P78536 215-824 limits assumed): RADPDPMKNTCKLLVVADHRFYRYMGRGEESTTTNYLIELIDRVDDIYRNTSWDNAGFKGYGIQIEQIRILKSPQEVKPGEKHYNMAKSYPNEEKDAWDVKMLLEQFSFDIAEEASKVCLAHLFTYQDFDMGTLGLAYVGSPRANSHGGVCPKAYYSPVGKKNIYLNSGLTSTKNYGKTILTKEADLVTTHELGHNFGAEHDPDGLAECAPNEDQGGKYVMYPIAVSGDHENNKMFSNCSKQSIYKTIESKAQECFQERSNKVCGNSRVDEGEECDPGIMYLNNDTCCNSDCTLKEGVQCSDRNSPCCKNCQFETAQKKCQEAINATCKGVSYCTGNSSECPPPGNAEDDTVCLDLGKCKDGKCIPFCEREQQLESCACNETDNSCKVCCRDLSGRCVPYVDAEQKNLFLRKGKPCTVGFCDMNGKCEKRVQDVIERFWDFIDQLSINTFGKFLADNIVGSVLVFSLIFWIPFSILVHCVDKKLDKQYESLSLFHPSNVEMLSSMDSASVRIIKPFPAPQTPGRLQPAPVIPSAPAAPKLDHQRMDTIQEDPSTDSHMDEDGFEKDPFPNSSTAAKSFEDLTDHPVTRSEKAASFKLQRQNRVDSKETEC

Row | SMILES | inhibition
1 | COC(=O)C1=C(c2ccc(-c3ccccc3)c(F)c2)C[C@@H]2CC[C@H]1N2C(=O)NCc1ccc(F)cc1 | 7.03%
2 | CCOC(=O)CC(SP1(=S)OCC2(CCCCO2)C(C2CCCCO2)O1)C(=O)OCC (configuration not stated) | 24.1% (active)
